ChEMBL document CHEMBL1817625, “Synthesis of pheophorbide-a conjugates with anticancer drugs as potential cancer diagnostic and therapeutic agents” (Bioorg Med Chem, 2011)
The source made the active and inactive calls.

What was measured:
KB = assay: Cytotoxicity against human KB cells assessed as inhibition of cell growth at 10 uM after 3 days by SRB assay; type: functional, cell-based
Method in brief: (§1)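 Cells were grown in RPMI 1640 with 10% FBS and antibiotic–antimycotic at 37 °C, 5% CO2, and trypsin/EDTA-detached. They were seeded at 50,000 cells/mL and exposed to 10 µM compound for 3 days. For SRB staining, cells were fixed cold for 1 h, stained 1 h at room temperature, washed with 1% acetic acid and solubilized in 10 mM Tris. A515 was read; means of four duplicates were expressed as % of solvent-treated control.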

HeLa [1] = assay: Cellular uptake in human HeLa cells at 10 uM after 48 hrs by confocal microscopic analysis; type: ADME, cell-based
Method in brief: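 HeLa cells were seeded in slide dishes in RPMI 1640 overnight. They were then exposed to 10 µM compound in complete medium for 48 h under 95% air/5% CO2 and washed three times with PBS. Confocal imaging used 440 nm excitation, collecting 575–600 nm emission (doxorubicin channel) and 655–755 nm emission (pheophorbide-a channel).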

MCF7 = assay: Cytotoxicity against human MCF7 cells assessed as inhibition of cell growth at 10 uM after 3 days by SRB assay; type: functional, cell-based
Method in brief: (§2)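 Cells were kept at 37 °C in 5% CO2, HeLa in DMEM and MCF7 in RPMI 1640, each with 10% FBS. They were seeded at 50,000 cells/mL in 96-well plates, exposed to 10 µM compound for 3 days, then fixed in the cold for 1 h. Staining was SRB for 1 h at room temperature with 1% acetic acid washes. Bound dye was released in 10 mM Tris and read at 515 nm. Values are means of four duplicated samples, as a percentage of solvent-treated control.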

HeLa [2] = assay: Cytotoxicity against human HeLa cells assessed as inhibition of cell growth at 10 uM after 3 days by SRB assay; type: functional, cell-based; method in brief: as §2
SK-OV-3 = assay: Cytotoxicity against human SKOV3 cells assessed as inhibition of cell growth at 10 uM after 3 days by SRB assay; type: functional, cell-based; method in brief: as §1
HCT-116 = assay: Cytotoxicity against human HCT116 cells assessed as inhibition of cell growth at 10 uM after 3 days by SRB assay; type: functional, cell-based; method in brief: as §1
YD-10B = assay: Cytotoxicity against human YD-10B cells assessed as inhibition of cell growth at 10 uM after 3 days by SRB assay; type: functional, cell-based
Method in brief: (§3)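 Cultures were kept in DMEM with 10% FBS and antibiotic–antimycotic at 37 °C, 5% CO2, and detached with trypsin/EDTA. Cells were plated at 50,000 cells/mL and treated with 10 µM compound for 3 days. SRB staining: 1 h cold fixation, 1 h room-temperature stain, 1% acetic acid washes, 10 mM Tris release. A515 was read; the mean of four duplicates was given as % of solvent-treated control.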

A549 = assay: Cytotoxicity against human A549 cells assessed as inhibition of cell growth at 10 uM after 3 days by SRB assay; type: functional, cell-based; method in brief: as §3
HepG2 = assay: Cytotoxicity against human HepG2 cells assessed as inhibition of cell growth at 10 uM after 3 days by SRB assay; type: functional, cell-based; method in brief: as §3
AT84 = assay: Cytotoxicity against mouse AT84 cells assessed as inhibition of cell growth at 10 uM after 3 days by SRB assay; type: functional, cell-based; method in brief: as §1
U-87MG ATCC = assay: Cytotoxicity against human U87MG cells assessed as inhibition of cell growth at 10 uM after 3 days by SRB assay; type: functional, cell-based; method in brief: as §1
PC-3 = assay: Cytotoxicity against human PC3 cells assessed as inhibition of cell growth at 10 uM after 3 days by SRB assay; type: functional, cell-based; method in brief: as §1

C=Cc1c(C)c2cc3nc(c4c5[nH]c(cc6nc(cc1[nH]2)C(C)=C6CC)c(C)c5C(=O)[C@@H]4C(=O)OC)[C@@H](CCC(=O)Nc1ccc(COC(=O)N[C@@H]2C[C@@H](O[C@H]4C[C@](O)(C(=O)CO)Cc5c(O)c6c(c(O)c54)C(=O)c4c(OC)cccc4C6=O)O[C@H](C)[C@@H]2O)cc1)[C@@H]3C
active: growth inhibition (GI) (KB) | growth inhibition (GI) (MCF7) | growth inhibition (GI) (HeLa [2]) | growth inhibition (GI) (SK-OV-3) | growth inhibition (GI) (HCT-116) | growth inhibition (GI) (YD-10B) | growth inhibition (GI) (A549) | growth inhibition (GI) (HepG2) | growth inhibition (GI) (AT84) | growth inhibition (GI) (U-87MG ATCC) | growth inhibition (GI) (PC-3)
Active: Drug uptake (HeLa [1])

C=Cc1c(C)c2cc3nc(c4c5[nH]c(cc6nc(cc1[nH]2)C(C)=C6CC)c(C)c5C(=O)[C@@H]4C(=O)OC)[C@@H](CCC(=O)O[C@@H](C(=O)O[C@H]1C[C@@]2(O)[C@@H](OC(=O)c4ccccc4)[C@@H]4[C@]5(OC(C)=O)CO[C@@H]5C[C@H](O)[C@@]4(C)C(=O)[C@H](OC(C)=O)C(=C1C)C2(C)C)[C@@H](NC(=O)c1ccccc1)c1ccccc1)[C@@H]3C
active: growth inhibition (GI) (KB) | growth inhibition (GI) (MCF7) | growth inhibition (GI) (HeLa [2]) | growth inhibition (GI) (YD-10B)

C=Cc1c(C)c2cc3nc(c4c5[nH]c(cc6nc(cc1[nH]2)C(C)=C6CC)c(C)c5C(=O)[C@@H]4C(=O)OC)[C@@H](CCC(=O)O)[C@@H]3C [PHEOPHORBIDE A]
Active: Drug uptake (HeLa [1])

COc1cccc2c1C(=O)c1c(O)c3c(c(O)c1C2=O)C[C@@](O)(C(=O)CO)C[C@@H]3O[C@H]1C[C@H](N)[C@H](O)[C@H](C)O1 [DOXORUBICIN]
Active: Drug uptake (HeLa [1])

C=Cc1c(C)c2cc3nc(c4c5[nH]c(cc6nc(cc1[nH]2)C(C)=C6CC)c(C)c5C(=O)[C@@H]4C(=O)OC)[C@@H](CCC(=O)Oc1ccccc1/C=C/C(=O)N[C@@H]1C[C@@H](O[C@H]2C[C@](O)(C(=O)CO)Cc4c(O)c5c(c(O)c42)C(=O)c2c(OC)cccc2C5=O)O[C@H](C)[C@@H]1O)[C@@H]3C
Active: Drug uptake (HeLa [1])
active: growth inhibition (GI) (KB) | growth inhibition (GI) (MCF7) | growth inhibition (GI) (HeLa [2]) | growth inhibition (GI) (SK-OV-3) | growth inhibition (GI) (HCT-116) | growth inhibition (GI) (YD-10B) | growth inhibition (GI) (A549) | growth inhibition (GI) (HepG2) | growth inhibition (GI) (AT84) | growth inhibition (GI) (U-87MG ATCC) | growth inhibition (GI) (PC-3)

C=Cc1c(C)c2cc3nc(c4c5[nH]c(cc6nc(cc1[nH]2)C(C)=C6CC)c(C)c5C(=O)[C@@H]4C(=O)OC)[C@@H](CCC(=O)N[C@@H]1C[C@@H](O[C@H]2C[C@](O)(C(=O)CO)Cc4c(O)c5c(c(O)c42)C(=O)c2c(OC)cccc2C5=O)O[C@H](C)[C@@H]1O)[C@@H]3C
active: growth inhibition (GI) (MCF7) | growth inhibition (GI) (HeLa [2]) | growth inhibition (GI) (AT84) | growth inhibition (GI) (U-87MG ATCC)
Active: Drug uptake (HeLa [1])
